# IDH1 R132H inh – inhibitors of human IDH1 R132H; IDH1 R132H reductase, diaphorase/resazurin fluorescence, 60 min; inhibition, % at 10 µM; 70,000 tested, 0.18% active; AID 624101; O75874; in the data active = inhibition above about 34%; inconclusive = no clear call, values can overlap the other calls; inactive = below about 11%;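 note: 0% = DMSO and 100% = no enzyme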
# Target sequence (O75874 whole entry R132H): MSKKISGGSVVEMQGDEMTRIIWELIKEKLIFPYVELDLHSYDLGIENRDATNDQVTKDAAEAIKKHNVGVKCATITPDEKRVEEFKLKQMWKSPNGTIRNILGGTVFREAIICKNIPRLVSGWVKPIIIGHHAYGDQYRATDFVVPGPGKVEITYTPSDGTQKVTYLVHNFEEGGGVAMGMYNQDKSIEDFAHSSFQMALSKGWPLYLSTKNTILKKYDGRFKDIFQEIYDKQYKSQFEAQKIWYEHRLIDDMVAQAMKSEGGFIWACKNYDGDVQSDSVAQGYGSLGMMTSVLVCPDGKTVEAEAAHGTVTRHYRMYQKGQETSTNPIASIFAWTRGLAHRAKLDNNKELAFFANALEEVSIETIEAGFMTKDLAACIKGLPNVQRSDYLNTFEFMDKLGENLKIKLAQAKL
# Pf Dd2 inh – blocks growth of Plasmodium falciparum Dd2 parasites. 94,000 tested, 2.3% active. AID 1159554. P. falciparum Dd2 growth, SYBR Green, 72 h; stronger effect = lower value. activity change, % at 10 µM; in the data active = activity change below about -80%; inconclusive = no clear call, values can overlap the other calls
# GASC1 inh – blocks human GASC-1 (KDM4C) demethylase activity; inhibition, % at 12.5 µM; GST-KDM4C 2-372, H3K9me3 peptide, LANCE TR-FRET; Q9H3R0; 96,000 tested, 0.15% active;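 active = mean replicate inhibition above about 25%, with at least 55% of replicates also reaching it, limit read from the data, passing the limit was not always enough; inconclusive = only one of those two conditions met; inactive = neither condition met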
# Target sequence (Q9H3R0 2-372 limits assumed): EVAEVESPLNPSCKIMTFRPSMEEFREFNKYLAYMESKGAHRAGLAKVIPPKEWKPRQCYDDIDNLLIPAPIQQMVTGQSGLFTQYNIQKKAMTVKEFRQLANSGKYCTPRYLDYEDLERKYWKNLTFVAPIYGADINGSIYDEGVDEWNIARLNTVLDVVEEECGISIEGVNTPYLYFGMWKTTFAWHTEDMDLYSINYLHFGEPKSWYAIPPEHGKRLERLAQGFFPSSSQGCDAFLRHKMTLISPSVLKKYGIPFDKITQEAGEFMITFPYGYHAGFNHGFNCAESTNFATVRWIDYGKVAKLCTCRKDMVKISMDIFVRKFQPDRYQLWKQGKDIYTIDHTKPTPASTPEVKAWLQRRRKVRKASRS
#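 System – N-terminal GST-fused human GASC-1 (KDM4C) fragment, residues 2-372 · Input – enzyme final amount 10 nM · Technique – LANCE TR-FRET, Eu antibody, ULight-streptavidin, EDTA, ex 340 nm, em 618/671 nm · Medium – HEPES buffer, pH 7.5, plus ascorbate · Incubation – enzyme reaction 30 min, then detection 60 min, both room temperature · Reagent – H3K9me3 peptide with Fe(II)/2OG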
# T cruzi growth-1 – inhibitors of T. cruzi proliferation; T. cruzi beta-gal in NIH3T3, GalScreen luminescence, 90 h; inhibition, % at 8.34 µM; 77,000 tested, 5.9% active;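 active = mean inhibition above about 93%, with at least 55% of replicates each passing it, limit read from the data, passing the limit was not always enough; inconclusive = only one of those two conditions holds; inactive = neither condition holds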
# T cruzi growth-2 – blocks T. cruzi growth in NIH3T3 host cells. shares compounds with T cruzi growth-1. T. cruzi beta-gal in NIH3T3, GalScreen luminescence, 90 h. inhibition, % at 8.35 µM. 5,600 tested, 72% active. AID 651739;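 active = mean replicate inhibition above about 95% and at least 55% of replicates individually reaching it, limit read from the data; inconclusive = only one of the two criteria is met; inactive = neither criterion is met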
# T cruzi growth-3 – blocks T. cruzi growth in NIH3T3 host cells; shares compounds with T cruzi growth-1; T. cruzi beta-gal in NIH3T3, GalScreen luminescence, 90 h; inhibition, % at 2.09 µM; 5,600 tested, 21% active;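 active = mean inhibition above about 95%, with at least 55% of replicates also reaching it, limit read from the data; inconclusive = meets just one of the two conditions; inactive = meets neither condition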;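 note: plate controls were neutral control median for no effect and positive control median for full effect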
# 3T3 cytotox – cytotoxicity in mouse NIH/3T3 fibroblasts; shares compounds with T cruzi growth-1; NIH/3T3 viability, CellTiter-Glo ATP luminescence, 90 h; cytotoxicity (signal decrease), % at 8.35 µM; AID 651742; 5,600 tested, 14% active;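 active = mean signal decrease across replicates above about 35% based on untreated-well scatter, with enough replicates individually passing, limit read from the data; inconclusive = no rule stated though some were filed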;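 note: 0% = median of neutral control wells and 100% = median of positive control wells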
# NIH3T3 tox 2 – cytotoxicity in mouse NIH/3T3 fibroblasts | inhibition, % at 24.9 µM | NIH/3T3 viability, CellTiter-Glo ATP luminescence, 90 h | shares compounds with T cruzi growth-1 | 5,600 tested, 56% active;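 active = mean loss of cell viability signal at or above a set limit, and enough replicates individually reaching it; inconclusive = meets only the mean limit or only the replicate share; inactive = meets neither condition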;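 note: 0% = median of neutral control wells and 100% = median of positive control wells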
# * = called active by the depositor; u = inconclusive; x = no result shown. Most compounds without a hit are left out; they make up all but 5.8% or so of the library.
SMILES,IDH1 R132H inh,Pf Dd2 inh,GASC1 inh,T cruzi growth-1,T cruzi growth-2,T cruzi growth-3,3T3 cytotox,NIH3T3 tox 2
CCCC#Cc1ccc([C@H]2[C@@H](C#N)N(C(=O)C3CC3)[C@H]2CO)cc1,x,-37.8,0.4,u,u,u,5.7,41.2*
N#C[C@H]1[C@H](c2ccc(C#Cc3cccc(F)c3)cc2)[C@@H](CO)N1C(=O)C1CCC1,x,-52.2,-1.4,97.0*,97.2*,108.8*,17.4,11.8
CO[C@@H]1CN(C)C(=O)c2ccc(NC(=O)Cc3ccccc3)cc2OC[C@@H](C)N(CCc2ccccc2)C[C@H]1C,0.2,-60.9,0.2,99.1*,99.7*,103.6*,-3.8,11.3
COc1ccc(S(=O)(=O)Nc2ccc3c(c2)CC(=O)N([C@@H](C)CO)C[C@@H](C)[C@H](CN(C)Cc2ccccc2)O3)cc1,-0.3,-25.7,-0.7,113.0*,108.2*,88.6,16.1,22.6
Cc1cccc(-c2ccc([C@H]3[C@@H](CO)N4CCCCN(Cc5ccncc5)C[C@@H]34)cc2)c1,x,-1.7,4.3,103.1*,110.8*,68.0,24.9,105.2*
COc1ccc(-c2oc3cc(OC)c(OC)c(O)c3c(=O)c2OC)cc1OC,0.2,x,x,x,x,x,x,x
CC(C)C#Cc1ccc2c(c1)O[C@@H](CN(C)C(=O)c1cnccn1)[C@H](C)CN([C@H](C)CO)S2(=O)=O,-7.4,14.9,16.9,28.3,x,x,x,x
C[C@H](CO)N1C[C@H](C)[C@H](CN(C)Cc2ccncc2)Oc2c(NC(=O)c3ccncc3)cccc2C1=O,-0.6,7.1,-0.3,50.1,x,x,x,x
C[C@@H]1CN([C@H](C)CO)C(=O)c2cc(C#CC3CCCCC3)cnc2O[C@@H]1CN(C)C(=O)C1CCCCC1,-3.1,-36.4,-1.2,-15.5,x,x,x,x
C[C@@H]1CCCCO[C@H](CN(C)S(=O)(=O)c2cccs2)[C@H](C)CN([C@@H](C)CO)C(=O)c2cc(NC(=O)Nc3ccc(C(F)(F)F)cc3)ccc2O1,x,-73.9,-0.6,u,103.8*,113.2*,8.6,4.4
COC(=O)N(C)C[C@H]1OCc2cn(nn2)CCCC(=O)N([C@@H](C)CO)C[C@H]1C,-2.1,-6.2,0.6,u,25.4,4.4,21.3,u
C[C@@H]1CCCCO[C@H](CN(C)Cc2ccccc2)[C@H](C)CN([C@H](C)CO)C(=O)c2cc(NS(=O)(=O)c3ccccc3)ccc2O1,1.7,-58.3,0.8,100.8*,98.2*,78.8,-8.2,41.2*
C[C@@H]1CN([C@H](C)CO)C(=O)c2cc(-c3ccccc3)cnc2O[C@H]1CN(C)C,1.7,4.3,3.5,u,100.0*,-25.6,4.7,20.4
Cc1ccc(S(=O)(=O)Nc2cccc3c2O[C@H](CN(C)C(=O)Nc2c(C)noc2C)[C@@H](C)CN([C@@H](C)CO)C3=O)cc1,1.9,34.1,-1.8,24.4,x,x,x,x
Cc1cccc(S(=O)(=O)N2[C@@H]3Cn4c(cccc4=O)[C@H]2[C@@H](C(=O)N(C)C)[C@@H]3CO)c1,x,x,0.8,33.3,x,x,x,x
COc1ccc(CN(C)C[C@@H]2OCCCC[C@@H](C)Oc3ccc(NC(=O)Nc4ccc(OC)cc4)cc3C(=O)N([C@H](C)CO)C[C@H]2C)cc1,x,u,x,90.4,x,x,x,x
CCCC#Cc1ccc([C@H]2[C@@H](C#N)N(C(=O)C3CCCCC3)[C@H]2CO)cc1,x,-59.3,-1.2,90.8,x,x,x,x
COc1ccc(S(=O)(=O)Nc2ccc3c(c2)C(=O)N([C@@H](C)CO)C[C@@H](C)[C@@H](CN(C)Cc2ccc(Cl)c(Cl)c2)OCCCC[C@@H](C)O3)cc1,0.1,-67.8,1.4,x,x,x,x,x
C[C@@H]1CN([C@@H](C)CO)C(=O)c2cc(/C=C/c3ccccc3)cnc2O[C@H]1CN(C)C(=O)Cc1ccccn1,-0.3,-20.8,-3.1,100.9*,102.8*,99.0*,14.1,45.6*
CC(C)CC#Cc1ccc2c(c1)O[C@@H](CN(C)C(=O)NC1CCCC1)[C@H](C)CN([C@@H](C)CO)S2(=O)=O,28.9,-22.8,-0.5,118.1*,100.4*,77.3,18.7,8.8
Cc1ccc(-c2ccc3c(c2)O[C@H](CN(C)C(=O)NC(C)C)[C@@H](C)CN([C@H](C)CO)S3(=O)=O)cc1,-8.9,-10.2,-3.5,46.7,x,x,x,x
COc1ccc(CN(C)C[C@H]2OCCCC[C@H](C)Oc3ccc(NC(=O)Nc4ccc5c(c4)OCO5)cc3C(=O)N([C@H](C)CO)C[C@H]2C)cc1,x,-75.4,2.4,105.3*,u,u,21.7,78.2*
C[C@@H]1CCCCO[C@H](CN(C)S(=O)(=O)c2ccc(Cl)cc2)[C@H](C)CN([C@H](C)CO)C(=O)c2cc(NS(=O)(=O)c3ccccc3)ccc2O1,4.5,-69.8,-1.3,99.3,x,x,x,x
COc1ccc(C#Cc2ccc([C@@H]3[C@@H](CO)N4CCCCN(C(=O)Nc5ccc(F)cc5)C[C@H]34)cc2)cc1,x,-68.0,-1.4,116.4*,97.2*,119.9*,122.6*,104.8*
CO[C@H]1CN(C)C(=O)c2cc(NC(=O)c3cccc(Oc4ccccc4)c3)ccc2OC[C@H](C)NC[C@@H]1C,0.1,x,-0.7,-138.9,x,x,x,x
SMILES,IDH1 R132H inh,Pf Dd2 inh,GASC1 inh,T cruzi growth-1,T cruzi growth-2,T cruzi growth-3,3T3 cytotox,NIH3T3 tox 2
COc1cccc(-c2ccc([C@@H]3[C@@H](CO)N4CCCCN(S(=O)(=O)c5cccs5)C[C@@H]34)cc2)c1,x,34.9,-1.6,96.8*,59.9,-3.1,20.5,25.0*
CN(C)CC(=O)N1CCCCN2[C@H](CO)[C@@H](c3ccc(-c4cccnc4)cc3)[C@@H]2C1,x,-39.4,-0.1,100.6*,39.6,-4.9,-16.7,-12.1
COCC(=O)N1[C@H](C#N)[C@@H](c2ccccc2-c2ccccc2)[C@@H]1CO,x,2.6,-0.7,x,x,x,x,x
C[C@H]1CCCCO[C@@H](CN(C)Cc2ccccc2)[C@@H](C)CN([C@@H](C)CO)C(=O)c2cc(NC(=O)NC3CCCCC3)ccc2O1,4.6,-55.4,2.0,-115.5,x,x,x,x
O=C(NC[C@@H]1[C@H](c2ccccc2)[C@H](CO)N1C(=O)Cc1cccnc1)C1CC1,x,-0.7,1.9,-6.6,x,x,x,x
C[C@@H]1CN([C@@H](C)CO)S(=O)(=O)c2ccc(-c3ccccc3F)cc2O[C@H]1CN(C)Cc1cccnc1,26.1,-67.7,3.6,101.0*,100.8*,96.7*,56.1*,94.8*
C[C@H](CO)N1C[C@H](C)[C@@H](CN(C)Cc2ccncc2)Oc2ccc(NS(=O)(=O)c3ccccc3)cc2C1=O,2.7,4.2,x,65.4,x,x,x,x
COc1cccc(-c2ccc([C@H]3[C@@H](C#N)N(C(=O)Cc4ccccc4)[C@@H]3CO)cc2)c1,x,-65.3,-4.5,97.3*,109.6*,66.8,16.9,42.9*
CCC(=O)Nc1ccc2c(c1)OC[C@@H](C)N(CCc1ccccc1)C[C@H](C)[C@@H](OC)CN(C)C2=O,-0.5,-33.7,0.9,58.0,x,x,x,x
